We go through 2 compounds from paper PMC6624406 (British Journal of Clinical Pharmacology, 2019).

Usually AUC stands for concentration integrated over time. Higher therefore signals more exposure. As usually defined, the Cmax is the maximum level reached in the sampled fluid or tissue.

Some results are limits rather than exact numbers.

For one series, the system named is HIV‐1. Conditions: cited from earlier work.
A further series can be described thus: Safety and tolerability. As to conditions: for Participants reporting at least 1 AE: n = 16. The series is classed as in vivo, human. The procedure, abridged:
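Phase I open-label two-part study in opioid-dependent, HIV-seronegative adults on stable once-daily opioid maintenance, 16 per part. Usual dose alone on day 1, then with test compound 600 mg ER BID on days 2–9, confined day -1 to day 10. Safety assessed by AE reports, vital signs (screening, days 1, 5, 10), ECG/physical exam (screening, day 1, day 10) and clinical labs (days 5, 9).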

For series [1] the following is noted: human, in vivo; cited from earlier work.
Series [2] is classed as in vivo. As to conditions: human, plasma, oral.
Where [3] appears, read: Part 1, while receiving MET with FTR.
Setting [4] is: Part 2, while receiving BUP/NLX with FTR.

Turning to `COc1cnc(-n2cnc(C)n2)c2c1c(C(=O)C(=O)N1CCN(C(=O)c3ccccc3)CC1)cn2COP(=O)(O)O` [FTR, Fostemsavir], the “Decline in HIV‐1 RNA” value in the series on HIV‐1 (8 days of functional FTR monotherapy, FTR 600 mg ER BID) is on record as 0.8 log10 copies/mL. In addition, the “Rate of HIV virological suppression” value in the series on HIV‐1 (FTR with an optimized background therapy for 24 and 48 weeks) is given as 54%. Further, in “Safety and tolerability” (FTR 600 mg ER BID coadministered with MET or BUP/NLX), the Tolerability result is given as “well tolerated”. In addition, the Participants reporting headache in “Safety and tolerability” (setting [3]) amounted to 12.5%; in “Safety and tolerability” (setting [4]) it was 6.3%. The Participants reporting nausea in “Safety and tolerability” (setting [3]) turned out to be 12.5%; in “Safety and tolerability” (setting [4]) it was 18.8%. The “Participants reporting at least 1 AE” value in the series “Safety and tolerability” (Part 1, while receiving MET with FTR 600 mg ER BID) came to 62.5%; in the series “Safety and tolerability” (Part 2, while receiving BUP/NLX with FTR 600 mg ER BID), 50.0%.

Take `COc1cnc(-n2cnc(C)n2)c2[nH]cc(C(=O)C(=O)N3CCN(C(=O)c4ccccc4)CC3)c12` [TMR, temsavir]: in series [1], the Accumulation is less than 2 fold. This compound also showed an AUC in series [2] of 9760 ng·h/mL. Also, in series [2] (TMR C12, geometric mean (coefficient of variation [%]), FTR 600 mg ER BID coadministered with BUP/NLX), the concentration at 12 h is 468 ng/mL. In series [2] (TMR Cmax, geometric mean (coefficient of variation [%]), FTR 600 mg ER BID coadministered with BUP/NLX), the peak concentration (Cmax) worked out at 2050 ng/mL.
